Measured values published in ChEMBL document CHEMBL1154743, “A novel potent nicotinamide phosphoribosyltransferase inhibitor synthesized via click chemistry” (J Med Chem, 2010).
Calls of active or inactive are those of the source. The rule behind the calls is not given here.

What was measured:
SH-SY5Y [1] = experiment: Cytotoxicity against human SH-SY5Y cells assessed as reduction of total cellular NAD(P) level at 1 uM relative to control; type: functional; parameters: scale not given: the % may be the effect or the level left
SH-SY5Y [2] = experiment: Cytotoxicity against human SH-SY5Y cells assessed as reduction of total cellular NAD(P) level at 300 nM relative to control; type: functional; parameters: scale not given: the % may be the effect or the level left
Procedure, shortened: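 Total cellular NAD levels in SH-SY5Y cells screened at a single fixed concentration of 300 nM. Expressed relative to control, n = 10.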

SH-SY5Y [3] = experiment: Cytotoxicity against human SH-SY5Y cells assessed as cell viability after 48 hrs by MTT assay; type: functional, cell-based
Procedure, shortened: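 SH-SY5Y cells incubated with compound for 48 h and viability measured by MTT. Values are mean ± SEM of 8-12 determinations.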

SH-SY5Y [4] = experiment: Cytotoxicity against human SH-SY5Y cells assessed as reduction of total cellular NAD(P) level; type: functional, cell-based
SH-SY5Y [5] = experiment: Cytotoxicity against human SH-SY5Y cells assessed as cell viability after 48 hrs by MTT assay relative to control in presence of nicotinamide; type: functional
SH-SY5Y [6] = experiment: Induction of autophagy in human SH-SY5Y cells assessed as LC3/phosphotidylethanolamine coupling after 40 hrs by Western blot analysis; type: functional, cell-based
Procedure, shortened: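 Western blot of LC3-I and LC3-II, with tubulin as reference, in untreated and treated cells exposed to 10 nM compound. Six independent experiments were run, using two LC3 antibodies from different sources.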

Compound	Activity (SH-SY5Y [1])	Activity (SH-SY5Y [2])	IC50 (SH-SY5Y [3])	IC50 (SH-SY5Y [4])	Activity (SH-SY5Y [5])	Activity (SH-SY5Y [6])
N#CCCCc1cn(-c2ccncc2)nn1	31%	87.8%				
O=C(CCCCCCn1cc(-c2cccnc2)nn1)Nc1ccccc1Cl		79.5%	205 nM			
O=C(CCCCCCCn1cc(-c2cccnc2)nn1)n1c2ccccc2c2ccccc21		12%	37.4 nM	17.1 nM		
O=C(CCCCCCCn1cc(-c2cccnc2)nn1)Oc1ccccc1-c1ccccc1		74.7%				
O=C(CCCCCCCn1cc(-c2cccnc2)nn1)Nc1ccccc1Cc1ccccc1	30%	75.2%	72 nM			
COc1ccccc1NC(=O)CCCCCCn1cc(-c2cccnc2)nn1		87.9%				
O=C(CCCCCCCn1cc(-c2cccnc2)nn1)NCC(c1ccccc1)c1ccccc1	23%	11%	97 nM	49.2 nM		
O=C(CCCCCCCCn1cc(-c2cccnc2)nn1)Nc1ccccc1Oc1ccccc1	22.6%	79.5%	78 nM			
O=C(CCCCCCn1cc(-c2cccnc2)nn1)Nc1ccccc1-c1ccccc1	26.2%	88.2%	56 nM			
NC(=O)c1cccnc1 [NIACINAMIDE]					31%	
O=C(CCCCCCCCn1cc(-c2cccnc2)nn1)Nc1ccccc1Cc1ccccc1	13.1%	74.7%	82 nM			
O=C(CCCCCCn1cc(-c2cccnc2)nn1)NCC(c1ccccc1)c1ccccc1	16.8%	83.8%				
O=C(/C=C/c1cccnc1)NCCCCC1CCN(C(=O)c2ccccc2)CC1 [DAPORINAD]			1.7 nM	0.5 nM		Active
O=C(CCCCCCCCn1cc(-c2cccnc2)nn1)NCC(c1ccccc1)c1ccccc1	32.3%	77.3%	157 nM			
O=C(CCCCCCCCn1cc(-c2cccnc2)nn1)Nc1ccccc1-c1ccccc1	13%	35.6%	14.6 nM	84.4 nM		
O=C(CCCCCCn1cc(-c2cccnc2)nn1)Nc1ccccc1Cc1ccccc1	28%	86.1%				
O=C(CCCCCCCn1cc(-c2cccnc2)nn1)Nc1ccccc1Oc1ccccc1	17.7%	87.9%	37 nM			
O=C(CCCCCCn1cc(-c2cccnc2)nn1)Nc1ccccc1Oc1ccccc1	24.7%	81.3%	120 nM			
